Experimental data published in ChEMBL document CHEMBL1153988 (J Med Chem, 2009).
Calls of active or inactive are those of the source. No cut-off for these calls is given here.

How the values were obtained:
Mus musculus [1] = experiment: Anticonvulsant activity in CF1 albino mouse assessed as protection against maximal electroshock-induced seizures at 30 mg/kg, ip after 4 hrs; format: functional, organism-based; parameters: dose 30 mg/kg
Outline: (§1)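 Adult male CF no. 1 albino mice (18-25 g). Test compound suspended in 0.5% methylcellulose and given intraperitoneally at 0.01 mL/g body weight. Maximal electroshock challenge at the stated time. Read-out is the number of animals protected over the number tested; neurotoxicity is scored in parallel.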

Mus musculus [2] = experiment: Anticonvulsant activity in CF1 albino mouse assessed as protection against maximal electroshock-induced seizures at 100 mg/kg, ip after 4 hrs; format: functional, organism-based; parameters: dose 100 mg/kg; outline: as §1
Mus musculus [3] = experiment: Anticonvulsant activity in CF1 albino mouse assessed as protection against maximal electroshock-induced seizures at 300 mg/kg, ip after 4 hrs; format: functional, organism-based; parameters: dose 300 mg/kg; outline: as §1
Mus musculus [4] = experiment: Anticonvulsant activity in CF1 albino mouse assessed as protection against scMet-induced seizures at 30 mg/kg, ip after 0.5 hrs; format: functional, organism-based; parameters: dose 30 mg/kg
Outline: (§2)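 Adult male CF no. 1 albino mice (18-25 g) dosed intraperitoneally with compound suspended in 0.5% methylcellulose (0.01 mL/g). Convulsant challenge given subcutaneously as a 0.85% pentylenetetrazol solution in 0.9% saline. Read-out is animals protected over animals tested, with neurotoxicity scored in parallel.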

Mus musculus [5] = experiment: Anticonvulsant activity in CF1 albino mouse assessed as protection against scMet-induced seizures at 100 mg/kg, ip after 0.5 hrs; format: functional, organism-based; parameters: dose 100 mg/kg; outline: as §2
Mus musculus [6] = experiment: Anticonvulsant activity in CF1 albino mouse assessed as protection against scMet-induced seizures at 300 mg/kg, ip after 0.5 hrs; format: functional, organism-based; parameters: dose 300 mg/kg; outline: as §2
Mus musculus [7] = experiment: Anticonvulsant activity in CF1 albino mouse assessed as protection against scMet-induced seizures at 30 mg/kg, ip after 4 hrs; format: functional, organism-based; parameters: dose 30 mg/kg; outline: as §2
Mus musculus [8] = experiment: Anticonvulsant activity in CF1 albino mouse assessed as protection against scMet-induced seizures at 100 mg/kg, ip after 4 hrs; format: functional, organism-based; parameters: dose 100 mg/kg; outline: as §2
Mus musculus [9] = experiment: Anticonvulsant activity in CF1 albino mouse assessed as protection against scMet-induced seizures at 300 mg/kg, ip after 4 hrs; format: functional, organism-based; parameters: dose 300 mg/kg; outline: as §2
Mus musculus [10] = experiment: Neurotoxicity in CF1 albino mouse at 30 mg/kg, ip after 0.5 hrs; format: toxicity, organism-based; parameters: dose 30 mg/kg, route intraperitoneal; settings: in vivo
Outline: (§3)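 Male CF no. 1 albino mice (18-25 g) received a single ip dose as a suspension in 0.5% methylcellulose. The read-out was the number of animals showing neurotoxicity (minimal motor impairment) over the number tested.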

Mus musculus [11] = experiment: Neurotoxicity in CF1 albino mouse at 100 mg/kg, ip after 0.5 hrs; format: toxicity, organism-based; parameters: dose 100 mg/kg, route intraperitoneal; settings: in vivo; outline: as §3
Mus musculus [12] = experiment: Neurotoxicity in CF1 albino mouse at 300 mg/kg, ip after 0.5 hrs; format: toxicity, organism-based; parameters: dose 300 mg/kg, route intraperitoneal; settings: in vivo; outline: as §3
Mus musculus [13] = experiment: Neurotoxicity in CF1 albino mouse at 30 mg/kg, ip after 4 hrs; format: toxicity, organism-based; parameters: dose 30 mg/kg, route intraperitoneal; settings: in vivo; outline: as §3
Mus musculus [14] = experiment: Neurotoxicity in CF1 albino mouse at 100 mg/kg, ip after 4 hrs; format: toxicity, organism-based; parameters: dose 100 mg/kg, route intraperitoneal; settings: in vivo; outline: as §3
Mus musculus [15] = experiment: Neurotoxicity in CF1 albino mouse at 300 mg/kg, ip after 4 hrs; format: toxicity, organism-based; parameters: dose 300 mg/kg, route intraperitoneal; settings: in vivo; outline: as §3
Rattus norvegicus [16] = experiment: Anticonvulsant activity in albino Sprague-Dawley rat assessed as protection against maximal electroshock-induced seizures at 50 mg/kg, po after 4 hrs; format: functional, organism-based; parameters: dose 50 mg/kg
Outline: (§4)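 Adult male Sprague-Dawley albino rats (100-150 g) dosed orally with compound suspended in 0.5% methylcellulose (0.04 mL per 10 g). Maximal electroshock challenge at the stated time. Protection is scored in 25% steps as the fraction of animals protected, with neurotoxicity recorded in parallel.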

Rattus norvegicus [17] = experiment: Anticonvulsant activity in albino Sprague-Dawley rat assessed as protection against maximal electroshock-induced seizures at 50 mg/kg, po after 15 mins; format: functional; outline: as §4
Rattus norvegicus [18] = experiment: Anticonvulsant activity in albino Sprague-Dawley rat assessed as protection against maximal electroshock-induced seizures at 50 mg/kg, po after 30 mins; format: functional; outline: as §4
Rattus norvegicus [19] = experiment: Anticonvulsant activity in albino Sprague-Dawley rat assessed as protection against maximal electroshock-induced seizures at 50 mg/kg, po after 1 hr; format: functional; outline: as §4
Rattus norvegicus [20] = experiment: Anticonvulsant activity in albino Sprague-Dawley rat assessed as protection against maximal electroshock-induced seizures at 50 mg/kg, po after 2 hrs; format: functional; outline: as §4
Rattus norvegicus [21] = experiment: Neurotoxicity in albino Sprague-Dawley rat at 50 mg/kg, po; format: toxicity, organism-based; parameters: dose 50 mg/kg, route oral; settings: in vivo
Outline: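 Neurotoxicity was scored in male Sprague-Dawley albino rats (100-150 g) dosed orally with a suspension in 0.5% methylcellulose. The read-out was the fraction of animals showing neurotoxicity (minimal motor impairment).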

Rattus norvegicus [22] = experiment: Anticonvulsant activity in albino Sprague-Dawley rat assessed as protection against scMet-induced seizures at 50 mg/kg, po after 15 mins; format: functional
Outline: (§5)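 Male Sprague-Dawley albino rats (100-150 g) were given the compound orally as a suspension in 0.5% methylcellulose. Seizures were induced by subcutaneous pentylenetetrazol, dissolved in 0.9% saline as a 2.82% solution. The read-out was animals protected over animals tested.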

Rattus norvegicus [23] = experiment: Anticonvulsant activity in albino Sprague-Dawley rat assessed as protection against scMet-induced seizures at 50 mg/kg, po after 30 mins; format: functional; outline: as §5
Rattus norvegicus [24] = experiment: Anticonvulsant activity in albino Sprague-Dawley rat assessed as protection against scMet-induced seizures at 50 mg/kg, po after 1 hr; format: functional; outline: as §5
Rattus norvegicus [25] = experiment: Anticonvulsant activity in albino Sprague-Dawley rat assessed as protection against scMet-induced seizures at 50 mg/kg, po after 2 hrs; format: functional; outline: as §5
Rattus norvegicus [26] = experiment: Anticonvulsant activity in albino Sprague-Dawley rat assessed as protection against scMet-induced seizures at 50 mg/kg, po after 4 hrs; format: functional; outline: as §5
Mus musculus [27] = experiment: Anticonvulsant activity in CF1 albino mouse assessed as protection against maximal electroshock-induced seizures at 30 mg/kg, ip after 0.5 hrs; format: functional, organism-based; parameters: dose 30 mg/kg; outline: as §1
Mus musculus [28] = experiment: Anticonvulsant activity in CF1 albino mouse assessed as protection against maximal electroshock-induced seizures at 100 mg/kg, ip after 0.5 hrs; format: functional, organism-based; parameters: dose 100 mg/kg; outline: as §1
Mus musculus [29] = experiment: Anticonvulsant activity in CF1 albino mouse assessed as protection against maximal electroshock-induced seizures at 300 mg/kg, ip after 0.5 hrs; format: functional, organism-based; parameters: dose 300 mg/kg; outline: as §1
Rattus norvegicus [30] = species: Rattus norvegicus; experiment: Protective index, ratio of TD50 for albino Sprague-Dawley rat to ED50 for maximal electroshock-induced albino Sprague-Dawley rat seizure model; format: functional
Outline: (§6)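 Protective index is the rat TD50 (minimal motor impairment) divided by the ED50 in the MES or sc pentylenetetrazol test. Male Sprague-Dawley rats were dosed orally in 0.5% methylcellulose, and both values came from probit analysis.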

Rattus norvegicus [31] = species: Rattus norvegicus; experiment: Protective index, ratio of TD50 for albino Sprague-Dawley rat to ED50 for scMet-induced albino Sprague-Dawley rat seizure model; format: functional; outline: as §6
Mus musculus [32] = experiment: Anticonvulsant activity in ip dosed CF1 albino mouse assessed as protection against scMet-induced seizures; format: functional
Outline: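 Adult male CF no. 1 albino mice (18-25 g) dosed ip with compound suspended in 0.5% methylcellulose (0.01 mL/g body weight). Seizures were induced by subcutaneous pentylenetetrazol, given as a 0.85% solution in 0.9% saline. ED50 was found by varying the dose to give 3-4 points between 0% and 100% protection, then probit analysis with 95% confidence intervals.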

Mus musculus [33] = species: Mus musculus; experiment: Protective index, ratio of TD50 for CF1 albino mouse to ED50 for scMet-induced CF1 albino seizure mouse model; format: functional
Outline: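 Ratio of TD50 to ED50 (MES or scMet) in male CF no. 1 mice (18-25 g) given ip doses in 0.5% methylcellulose. TD50 comes from minimal motor impairment: the dose was varied until four points lay between no impairment and all animals impaired. Both TD50 and ED50 were derived by probit analysis with 95% confidence intervals.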

Mus musculus [34] = experiment: Anticonvulsant activity in CF1 albino mouse assessed as protection against maximal electroshock-induced seizures at 60 mg/kg, ip; format: functional, organism-based; parameters: dose 60 mg/kg; outline: as §1
Mus musculus [35] = experiment: Anticonvulsant activity in CF1 albino mouse assessed as protection against maximal electroshock-induced seizures at 400 mg/kg, ip; format: functional, organism-based; parameters: dose 400 mg/kg; outline: as §1
Mus musculus [36] = experiment: Anticonvulsant activity in CF1 albino mouse assessed as protection against maximal electroshock-induced seizures at 150 mg/kg, ip after 0.5 hrs; format: functional, organism-based; parameters: dose 150 mg/kg; outline: as §1

## CC1(C)C(C)(C)C1(C)C(N)=O
Mus musculus [1]
  Activity: Non-toxic
Mus musculus [2]
  Activity: Non-toxic
Mus musculus [3]
  Activity: Non-toxic
Mus musculus [4]
  Activity: Non-toxic
Mus musculus [5]
  Activity: Non-toxic
Mus musculus [6]
  Activity: Toxic
Mus musculus [7]
  Activity: Non-toxic
Mus musculus [8]
  Activity: Non-toxic
Mus musculus [9]
  Activity: Non-toxic
Mus musculus [10]
  Activity: Non-toxic
Mus musculus [11]
  Activity: Non-toxic
Mus musculus [12]
  Activity: Toxic
Mus musculus [13]
  Activity: Non-toxic
Mus musculus [14]
  Activity: Non-toxic
Mus musculus [15]
  Activity: Non-toxic
Rattus norvegicus [16]
  Activity: inactive
Rattus norvegicus [17]
  Activity: inactive
Rattus norvegicus [18]
  Activity: inactive
Rattus norvegicus [19]
  Activity: inactive
Rattus norvegicus [20]
  Activity: inactive
Rattus norvegicus [21]
  Activity: Not Active
Rattus norvegicus [22]
  Activity: inactive
Rattus norvegicus [23]
  Activity: inactive
Rattus norvegicus [24]
  Activity: 25%
Rattus norvegicus [25]
  Activity: 25%
Rattus norvegicus [26]
  Activity: inactive
Mus musculus [27]
  Activity: Non-toxic
Mus musculus [28]
  Activity: Non-toxic
Mus musculus [29]
  Activity: Toxic

## CC1(C)C(C)(C)C1(C)C(=O)O
Mus musculus [1]
  Activity: Non-toxic
Mus musculus [2]
  Activity: Non-toxic
Mus musculus [3]
  Activity: Non-toxic
Mus musculus [4]
  Activity: Non-toxic
Mus musculus [5]
  Activity: Non-toxic
Mus musculus [6]
  Activity: Non-toxic
Mus musculus [7]
  Activity: Non-toxic
Mus musculus [8]
  Activity: Non-toxic
Mus musculus [9]
  Activity: Non-toxic
Mus musculus [10]
  Activity: Non-toxic
Mus musculus [11]
  Activity: Non-toxic
Mus musculus [13]
  Activity: Non-toxic
Mus musculus [14]
  Activity: Non-toxic
Mus musculus [15]
  Activity: Non-toxic
Rattus norvegicus [16]
  Activity: inactive
Rattus norvegicus [17]
  Activity: inactive
Rattus norvegicus [18]
  Activity: inactive
Rattus norvegicus [19]
  Activity: inactive
Rattus norvegicus [20]
  Activity: inactive
Rattus norvegicus [21]
  Activity: Not Active
Rattus norvegicus [22]
  Activity: inactive
Rattus norvegicus [23]
  Activity: inactive
Rattus norvegicus [24]
  Activity: inactive
Rattus norvegicus [25]
  Activity: inactive
Rattus norvegicus [26]
  Activity: 25%
Mus musculus [27]
  Activity: Non-toxic
Mus musculus [28]
  Activity: Non-toxic
Mus musculus [29]
  Activity: Toxic

## CC1(C)C(C(=O)NC(N)=O)C1(C)C [2,2,3,3-TETRAMETHYLCYCLOPROPANECARBONYLUREA]
Rattus norvegicus [30]
  PI: 18.5
Rattus norvegicus [31]
  PI: 5.9

## CCCC(F)(CCC)C(N)=O
Mus musculus [32]
  ED50: 23 mg/kg
Mus musculus [33]
  PI: 3.8
Mus musculus [34]
  Activity: inactive
Mus musculus [35]
  Activity: Active
Mus musculus [36]
  Activity: inactive
